How the values were obtained:
[1] = system: Radical scavenging activity; experiment: Antioxidant activity assessed as inhibition DPPH radical production after 15 mins by spectrophotometric analysis; assay type: functional
How it was run: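 Compounds at 1–50 in methanol were mixed with an equal volume of methanolic DPPH. Absorbance was compared with a control of DPPH plus methanol without compound, and results are given as percent radical scavenging.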

[2] = biological target: T1, Xanthine dehydrogenase/oxidase (Rattus norvegicus, UniProt P22985); experiment: Inhibition of Wistar albino rat xanthine oxidase isolated from liver using xanthine as substrate incubated for 15 mins prior to substrate addition by spectrophotometric analysis
How it was run: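 Xanthine oxidase was prepared from perfused Wistar albino rat liver. The liver was homogenized in ice-cold 0.05 M phosphate (pH 7.8) with 0.1 mM EDTA and spun at 10,000g. The supernatant was precipitated with 60% ammonium sulfate, dialyzed against phosphate pH 6.8, and protein measured by Lowry. Enzyme was preincubated with compound in DMSO in phosphate pH 7.4 at room temperature for 15 min. Uric acid was read at 295 nm; inhibition was relative to DMSO-only control, and IC50 came from linear regression.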

[3] = biological target: T1, Xanthine dehydrogenase/oxidase; experiment: Competitive inhibition of Wistar albino rat xanthine oxidase isolated from liver using xanthine as substrate by Lineweaver-Burk plot analysis
How it was run: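 Inhibition type was assessed with the rat liver XO preparation by varying xanthine substrate across 1–5 and analysing by Lineweaver–Burk plot.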

T1 sequence (P22985 whole entry, the tested form may be a part): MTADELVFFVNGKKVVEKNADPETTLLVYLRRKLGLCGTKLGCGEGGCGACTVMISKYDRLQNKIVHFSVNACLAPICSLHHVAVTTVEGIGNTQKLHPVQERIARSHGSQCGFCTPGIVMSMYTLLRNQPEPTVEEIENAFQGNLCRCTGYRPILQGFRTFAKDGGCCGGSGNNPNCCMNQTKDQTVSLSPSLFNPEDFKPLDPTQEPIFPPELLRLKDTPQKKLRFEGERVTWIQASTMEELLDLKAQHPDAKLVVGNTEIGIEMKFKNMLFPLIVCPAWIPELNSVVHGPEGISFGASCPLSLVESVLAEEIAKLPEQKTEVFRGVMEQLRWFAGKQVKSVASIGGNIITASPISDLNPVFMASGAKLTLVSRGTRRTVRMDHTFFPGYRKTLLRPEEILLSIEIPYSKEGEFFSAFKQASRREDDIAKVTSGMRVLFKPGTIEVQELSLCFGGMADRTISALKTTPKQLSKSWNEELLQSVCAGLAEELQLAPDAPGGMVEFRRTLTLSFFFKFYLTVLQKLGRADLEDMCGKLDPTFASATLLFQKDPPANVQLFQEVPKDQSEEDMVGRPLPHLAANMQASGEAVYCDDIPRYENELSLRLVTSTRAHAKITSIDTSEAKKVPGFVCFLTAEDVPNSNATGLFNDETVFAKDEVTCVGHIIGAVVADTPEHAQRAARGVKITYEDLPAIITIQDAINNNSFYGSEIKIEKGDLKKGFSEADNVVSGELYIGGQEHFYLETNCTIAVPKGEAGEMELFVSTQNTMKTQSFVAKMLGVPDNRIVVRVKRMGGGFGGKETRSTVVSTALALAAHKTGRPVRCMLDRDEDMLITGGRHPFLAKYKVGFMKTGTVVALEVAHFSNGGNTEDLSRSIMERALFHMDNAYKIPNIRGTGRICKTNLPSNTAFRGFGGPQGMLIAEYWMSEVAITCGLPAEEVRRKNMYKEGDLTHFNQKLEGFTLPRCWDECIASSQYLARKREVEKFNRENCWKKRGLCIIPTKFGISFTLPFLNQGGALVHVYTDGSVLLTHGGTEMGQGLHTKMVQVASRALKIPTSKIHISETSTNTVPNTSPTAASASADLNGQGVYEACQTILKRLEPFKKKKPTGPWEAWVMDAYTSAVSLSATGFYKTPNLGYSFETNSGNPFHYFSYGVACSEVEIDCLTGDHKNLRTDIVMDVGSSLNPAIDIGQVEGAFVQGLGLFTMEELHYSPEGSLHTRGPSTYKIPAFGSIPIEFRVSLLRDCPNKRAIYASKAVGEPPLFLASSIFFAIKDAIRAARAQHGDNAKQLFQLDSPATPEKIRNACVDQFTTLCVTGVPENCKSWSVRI

| IC50 [1] | IC50 [2] | inhibition (INH) [3] | SMILES |
| --- | --- | --- | --- |
| 31.5 µM | 26 µM |  | CCCCc1nc(Cl)c(C2CC(c3cc(Cl)sc3Cl)=NN2c2nc(-c3ccc(Cl)cc3)cs2)[nH]1 (configuration not stated) |
| 21.8 µM | 20 µM |  | CCCCc1nc(Cl)c(C2CC(c3cc(Cl)sc3SCc3ccccc3)=NN2c2nc(-c3ccc(Cl)cc3)cs2)[nH]1 (configuration not stated) |
| 29.3 µM | 23.9 µM |  | CCCCc1nc(Cl)c(C2CC(c3cc(Cl)sc3S(N)(=O)=O)=NN2c2nc(-c3ccc(Cl)cc3)cs2)[nH]1 (configuration not stated) |
| 44.8 µM | 36 µM |  | Clc1ccc(-c2csc(N3N=C(c4cc(Cl)sc4Cl)CC3c3ccc(Cl)cc3)n2)cc1 (configuration not stated) |
| 41.5 µM | 32 µM |  | Clc1ccc(-c2csc(N3N=C(c4cc(Cl)sc4SCc4ccccc4)CC3c3ccc(Cl)cc3)n2)cc1 (configuration not stated) |
| 43 µM | 34.2 µM |  | NS(=O)(=O)c1sc(Cl)cc1C1=NN(c2nc(-c3ccc(Cl)cc3)cs2)C(c2ccc(Cl)cc2)C1 (configuration not stated) |
| > 50 µM | > 50 µM |  | Fc1ccc(C2CC(c3cc(Cl)sc3Cl)=NN2c2nc(-c3ccc(Cl)cc3)cs2)cc1 (configuration not stated) |
| > 50 µM | > 50 µM |  | Fc1ccc(C2CC(c3cc(Cl)sc3SCc3ccccc3)=NN2c2nc(-c3ccc(Cl)cc3)cs2)cc1 (configuration not stated) |
| > 50 µM | > 50 µM |  | NS(=O)(=O)c1sc(Cl)cc1C1=NN(c2nc(-c3ccc(Cl)cc3)cs2)C(c2ccc(F)cc2)C1 (configuration not stated) |
| 21.1 µM | 9.4 µM |  | CN(C)c1ccc(C2CC(c3cc(Cl)sc3Cl)=NN2c2nc(-c3ccc(Cl)cc3)cs2)cc1 (configuration not stated) |
| 15.6 µM | 6.2 µM | Active | CN(C)c1ccc(C2CC(c3cc(Cl)sc3SCc3ccccc3)=NN2c2nc(-c3ccc(Cl)cc3)cs2)cc1 (configuration not stated) |
| 19.3 µM | 8.3 µM |  | CN(C)c1ccc(C2CC(c3cc(Cl)sc3S(N)(=O)=O)=NN2c2nc(-c3ccc(Cl)cc3)cs2)cc1 (configuration not stated) |
| 11.5 µM |  |  | O=C1O[C@H]([C@@H](O)CO)C(O)=C1O [ASCORBIC ACID] |

| SMILES | IC50 [1] | IC50 [2] | inhibition (INH) [3] |
| --- | --- | --- | --- |
| Oc1ncnc2[nH]ncc12 [ALLOPURINOL] |  | 6 µM |  |

— ChEMBL document CHEMBL2311377, “Trisubstituted thiophene analogues of 1-thiazolyl-2-pyrazoline, super oxidase inhibitors and free radical scavengers” (Bioorg Med Chem, 2013)
